Published values gathered from unrelated publications.
Medium: plasma

`N#Cc1cccc(-c2ccc3ncc(-c4cc(F)cc(F)c4)c(N4CCC(N)CC4)c3c2)c1O` gave a Cmax of 162 ng/mL (male human; oral, 20 mg, single dose).
For `COc1ccc2c(c1)CN(C(=O)CCN1CCC(Cc3ccccc3)CC1)CC[S@@+]2[O-]`, the Cmax was 1310 ng/mL (male human; intravenous, 0.6 mg/kg, healthy volunteers).
`CC(C)n1c(C2CCNCC2)nc2c([N+](=O)[O-])c(Br)c(Br)cc21` gave a Cmax of 33.6 ng/mL (human; oral, 50 mg, patients).
For `COc1ccc(-c2c(Nc3ccccn3)[nH]c3c(C4=CCCCC4)c(-c4ccccc4)nn3c2=O)cc1`, the Cmax was 5720 ng/mL (human; oral, 200 mg once daily, multiple doses, patients).
For `O=C(COc1ccc(Cl)cc1)NC12CC(c3nnc([C@H]4C[C@@H](OC(F)(F)F)C4)o3)(C1)C2`, the Cmax was 18600 nM (human; oral, 260 mg, multiple doses, once daily, steady state, healthy volunteers).
`COc1ccc(F)cc1C(=O)NCc1ccc(-c2nn([C@@H](C)C(F)(F)F)c(N)c2C(N)=O)cc1` gave a Cmax of 4490 ng/mL (male human; oral, 200 mg, single dose).
`C=CC(=O)NC1CCN(c2ncc3ncnc(Nc4ccc(Oc5ccc6c(c5)ncn6C)c(C)c4)c3n2)CC1` has a Cmax of 1160 nM (male human; oral, 60 mg, single dose, healthy volunteers).
The Cmax of `OC[C@H]1O[C@@H](c2cc(Cc3ccc(C4CC4)cc3)c(Cl)c3c2CCO3)[C@H](O)[C@@H](O)[C@@H]1O` is reported as 3.74 ng/mL (human; oral, 0.3 mg, single dose, fed).
The Cmax of `CC(=O)N(C)[C@H]1CCN(C(=O)c2cnc3c(c2)C[C@](C)(c2ccc(F)cc2)N3)C1` is reported as 797 nM (male human; oral, 30 mg, multiple doses, once daily, steady state).
With `Cc1cc(-c2nccc3c2ccn3CC(=O)Nc2ccc(-c3cnccn3)cn2)ccn1` the Cmax was 188 nM (human; oral, 20 mg, single dose).
